Assay results taken from ChEMBL document CHEMBL1157828, “Design, synthesis and pharmacological evaluation of novel naphthalenic derivatives as selective MT(1) melatoninergic ligands” (Bioorg Med Chem, 2010).

Legend:
[1] = molecular target: T1, Melatonin receptor type 1A (Homo sapiens, UniProt P48039); assay: Displacement of 2-[125I]iodomelatonin from human MT1 receptor expressed in CHO cells; type: cell-based
Method in brief: (§1)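 Membranes from CHO cells stably expressing human MT1 or MT2, grown in DMEM with 10% fetal calf serum, homogenized in Tris/EDTA and pelleted at 95,000g. Incubated with 20 pM 2-[125I]-iodomelatonin and test drug in 50 mM Tris/HCl pH 7.4, 5 mM MgCl2, 120 min at 37 °C. Stopped by filtration onto PEI-soaked GF/B filters. Ki = IC50/(1+[L]/KD) from seven-concentration curves.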

[2] = molecular target: T2, Melatonin receptor type 1B (Homo sapiens, UniProt P49286); assay: Displacement of 2-[125I]iodomelatonin from human MT2 receptor expressed in CHO cells; type: cell-based; method in brief: as §1
T2 sequence (P49286 whole entry): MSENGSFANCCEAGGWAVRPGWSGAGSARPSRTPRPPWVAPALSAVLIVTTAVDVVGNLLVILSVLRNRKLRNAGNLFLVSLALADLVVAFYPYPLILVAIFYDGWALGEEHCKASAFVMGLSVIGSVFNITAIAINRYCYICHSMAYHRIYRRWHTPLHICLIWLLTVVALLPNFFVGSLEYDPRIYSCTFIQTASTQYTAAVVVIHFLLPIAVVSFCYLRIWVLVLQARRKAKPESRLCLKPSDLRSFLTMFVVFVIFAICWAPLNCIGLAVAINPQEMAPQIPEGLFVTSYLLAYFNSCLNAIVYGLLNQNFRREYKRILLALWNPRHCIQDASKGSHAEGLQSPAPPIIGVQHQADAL

Homo sapiens = species: Homo sapiens; assay: Selectivity ratio of Ki for human MT2 receptor to Ki for human MT1 receptor
[3] = molecular target: T1, Melatonin receptor type 1A; assay: Agonist activity at human MT1 receptor expressed in CHO cells by [35S]GTPgamma binding assay; type: functional, cell-based
[4] = molecular target: T2, Melatonin receptor type 1B; assay: Agonist activity at human MT2 receptor expressed in CHO cells by [35S]GTPgamma binding assay; type: functional, cell-based

T1 sequence (P48039 whole entry): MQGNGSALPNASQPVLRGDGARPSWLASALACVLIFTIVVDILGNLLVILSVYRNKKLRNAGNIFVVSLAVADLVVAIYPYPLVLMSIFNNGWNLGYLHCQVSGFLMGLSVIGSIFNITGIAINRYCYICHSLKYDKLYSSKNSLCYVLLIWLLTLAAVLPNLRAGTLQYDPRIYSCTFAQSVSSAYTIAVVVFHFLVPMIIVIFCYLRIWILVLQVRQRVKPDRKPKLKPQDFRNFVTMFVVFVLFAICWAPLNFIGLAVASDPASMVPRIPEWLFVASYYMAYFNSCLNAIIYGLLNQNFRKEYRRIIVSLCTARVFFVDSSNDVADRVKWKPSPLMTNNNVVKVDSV

| Ki [1] | Ki [2] | Ratio Ki (Homo sapiens) | EC50 [3] | EC50 [4] | Compound |
| --- | --- | --- | --- | --- | --- |
| 9.1 nM | 45.8 nM | 5 | 3.14 nM | – | CC(=O)NCCc1cccc2ccc(OCCCCOc3ccc4cccc(CC(=O)O)c4c3)cc12 |
| 0.64 nM | 11.8 nM | 18 | 11.2 nM | – | CC(=O)NCCc1cccc2ccc(OCCCCOc3ccc4cccc(CCNC(=O)c5ccco5)c4c3)cc12 |
| 0.07 nM | 1.84 nM | 26 | 2.89 nM | – | COC(=O)Cc1cccc2ccc(OCCCCOc3ccc4cccc(CCNC(C)=O)c4c3)cc12 |
| 0.79 nM | 8.45 nM | 11 | 12 nM | – | C=CCC(=O)NCCc1cccc2ccc(OCCCCOc3ccc4cccc(CCNC(C)=O)c4c3)cc12 |
| 1.01 nM | 13.6 nM | 13 | – | 134 nM | O=C(NCCc1cccc2ccc(OCCCCOc3ccc4cccc(CCNC(=O)C5CC5)c4c3)cc12)C1CC1 |
| 1.07 nM | 11.1 nM | 10 | 9.1 nM | – | CC(=O)NCCc1cccc2ccc(OCCCCOc3ccc4cccc(CCNC(=O)C5CC5)c4c3)cc12 |
| – | – | 120 | 73 nM | 405 nM | CC(=O)NCCc1cccc2ccc(OCCCCOc3ccc4cccc(CCNC(C)=O)c4c3)cc12 |
| 3.47 nM | 16.9 nM | 5 | 1.94 nM | 20.6 nM | CC(=O)NCCc1cccc2ccc(OCCCCOc3ccc4scc(CCNC(C)=O)c4c3)cc12 |
| 1.38 nM | 13.9 nM | 10 | 2.49 nM | – | CC(=O)NCCc1cccc2ccc(OCCCCOc3ccc4occ(CCNC(C)=O)c4c3)cc12 |
| 0.92 nM | 10.9 nM | 12 | 16.1 nM | 40.2 nM | C=CCC(=O)NCCc1cccc2ccc(OCCCCOc3ccc4cccc(CCNC(=O)CC=C)c4c3)cc12 |

Further lines, the compound ahead of its results:

| Compound | Ki [1] | Ki [2] | Ratio Ki (Homo sapiens) | EC50 [3] | EC50 [4] |
| --- | --- | --- | --- | --- | --- |
| CC(=O)NCCc1cccc2ccc(OCCCCOc3ccc4[nH]cc(CCNC(C)=O)c4c3)cc12 | 4.04 nM | 84.3 nM | 21 | 2.38 nM | – |
| O=C(NCCCc1ccc2nc(CCCCc3ccccc3)oc2c1)C1CC1 | – | – | 35 | – | – |
| CC(=O)NCCc1cccc2ccc(OCCCCOc3ccc4cc(C(C)C(=O)O)ccc4c3)cc12 (centres undefined) | 1.51 nM | 59.1 nM | 39 | 22 nM | 161 nM |
| CC(=O)NCCc1cccc2ccc(OCCCCOc3ccc(-c4ccc(C(=O)O)cc4)cc3)cc12 | 0.55 nM | 51.3 nM | 93 | 26.1 nM | – |
| COC(=O)c1ccc(-c2ccc(OCCCCOc3ccc4cccc(CCNC(C)=O)c4c3)cc2)cc1 | 2.37 nM | 19.1 nM | 8 | 46.2 nM | – |
| CC(=O)NCCc1cccc2ccc(OCCCCOc3ccc4c(c3)C(CCNC(C)=O)CCC4)cc12 (centres undefined) | 0.26 nM | 6.79 nM | 26 | 7.75 nM | – |
| COC(=O)C(C)c1ccc2cc(OCCCCOc3ccc4cccc(CCNC(C)=O)c4c3)ccc2c1 (centres undefined) | 0.37 nM | 4.22 nM | 11 | 21.7 nM | 88 nM |
| CC(=O)NCCc1cccc2ccc(-c3ccc4cccc(CCNC(C)=O)c4c3)cc12 | – | – | 70 | – | – |
| CC(=O)NCCc1cccc2ccc(OCCCCOc3ccc(-c4ccc(CO)cc4)cc3)cc12 | 0.09 nM | 6.53 nM | 72 | 2.37 nM | 26 nM |
